Assay results: ChEMBL document CHEMBL3621107, “Ring fusion strategy for synthesis and lead optimization of sulfur-substituted anthra[1,2-c][1,2,5]thiadiazole-6,11-dione derivatives as promising scaffold of antitumor agents” (Eur J Med Chem, 2015)

How the values were obtained:
[1] = test system: PC-3; test: Cytotoxicity against human PC3 cells after 48 hrs by SRB assay; assay type: functional, cell-based; conditions: PC-3, 48 h
Procedure, shortened: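 Second-stage NCI-60 panel run by the NCI Developmental Therapeutics Program, covering nine tumour subpanels. Five concentrations were tested: 0.01, 0.1, 1, 10 and 100 μM. Percentage growth at each level was plotted against log10 drug concentration. GI50, TGI and LC50 were read from these dose-response curves. Subpanel MID values were divided into the full-panel MID to give selectivity ratios.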

[2] = test system: DU-145; test: Cytotoxicity against human DU145 cells after 72 hrs by MTT assay; assay type: functional, cell-based; conditions: DU-145, 72 h
Procedure, shortened: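 DU-145 cells grown in RPMI-1640 with 5% heat-inactivated fetal calf serum at 37 °C, 5% CO2. About 2×10^3 cells per well were seeded and incubated for 24 h. Compounds were dissolved in DMSO freshly and diluted into medium (vehicle 0.1% DMSO), then cells were exposed for 72 h. MTT was added for 3 h at 37 °C and absorbance read at 570 nm.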

[3] = Cytotoxicity against human RWPE1 cells assessed as survival rate after 72 hrs by MTT assay; assay type: cell-based, RWPE-1; conditions: rwpe-1, 72 h
Procedure, shortened: (§1)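 About 2×10^3 cells/well preincubated 24 h at 37 °C, 5% CO2. Compound freshly dissolved in DMSO, diluted into complete medium and added at various concentrations (vehicle 0.1% DMSO) for 72 h. MTT added for 3 h at 37 °C, absorbance read at 570 nm, survival rate derived.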

[4] = Cytotoxicity against human WPMY-1cells assessed as survival rate after 72 hrs by MTT assay; assay type: cell-based; conditions: wpmy-1, 72 h; procedure, shortened: as §1
[5] = Cytotoxicity against human SV-HUC1 cells assessed as survival rate after 72 hrs by MTT assay; assay type: cell-based; conditions: sv-huc1, 72 h
Procedure, shortened: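 SV-HUC-1 cells grown in Ham's F-12K with 5% heat-inactivated fetal calf serum, 37 °C, 5% CO2. About 2×10^3 cells/well plated for 24 h, then a range of compound concentrations (DMSO stock diluted into medium; vehicle 0.1% DMSO) for 72 h. MTT added for 3 h at 37 °C; absorbance 570 nm.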

Row | Structure (SMILES) | IC50 [1] | IC50 [2] | Activity [3] | Activity [4] | Activity [5]
1 | O=C1c2ccccc2C(=O)c2c1cc(SCCc1ccccc1)c1nsnc21 | > 15 µM | 9.65 µM |  |  | 
2 | Cc1ccc(C)c(Sc2cc3c(c4nsnc24)C(=O)c2ccccc2C3=O)c1 | 7.44 µM | 12 µM |  |  | 
3 | O=C1c2ccccc2C(=O)c2c1cc(Sc1cccc(F)c1)c1nsnc21 | 8.82 µM | 12.7 µM |  |  | 
4 | O=C1c2ccccc2C(=O)c2c1cc(Sc1ccc(F)cc1)c1nsnc21 | 6.7 µM | 11.1 µM |  |  | 
5 | Cc1ccc(Sc2cc3c(c4nsnc24)C(=O)c2ccccc2C3=O)cc1C | > 15 µM | 14.1 µM |  |  | 
6 | O=C1c2ccccc2C(=O)c2c1cc(Sc1ccccc1F)c1nsnc21 | > 15 µM | 7.64 µM |  |  | 
7 | CCCSc1cc2c(c3nsnc13)C(=O)c1ccccc1C2=O | 5.39 µM | 2.55 µM |  |  | 
8 | Cc1ccc(Sc2cc3c(c4nsnc24)C(=O)c2ccccc2C3=O)cc1 | > 15 µM | > 15 µM |  |  | 
9 | CC(C)c1ccccc1Sc1cc2c(c3nsnc13)C(=O)c1ccccc1C2=O | > 15 µM | 14.6 µM |  |  | 
10 | CCc1ccccc1Sc1cc2c(c3nsnc13)C(=O)c1ccccc1C2=O | > 15 µM | > 15 µM |  |  | 
11 | CC(C)(C)c1ccc(CSc2cc3c(c4nsnc24)C(=O)c2ccccc2C3=O)cc1 | 9.5 µM | 3.66 µM |  |  | 
12 | CC(C)(C)c1ccc(Sc2cc3c(c4nsnc24)C(=O)c2ccccc2C3=O)cc1 | > 15 µM | 8.38 µM |  |  | 
13 | O=C1c2ccccc2C(=O)c2c1cc(Sc1ccc(Br)cc1)c1nsnc21 | > 15 µM | 13.3 µM |  |  | 
14 | CCc1ccc(Sc2cc3c(c4nsnc24)C(=O)c2ccccc2C3=O)cc1 | 7.5 µM | 2.52 µM |  |  | 
15 | O=C1c2ccccc2C(=O)c2c1cc(SCc1ccccc1Cl)c1nsnc21 | 5.48 µM | 6.38 µM |  |  | 
16 | COc1cccc2c1C(=O)c1c(O)c3c(c(O)c1C2=O)C[C@@](O)(C(=O)CO)C[C@@H]3O[C@H]1C[C@H](N)[C@H](O)[C@H](C)O1 [DOXORUBICIN] |  |  | Toxic | Toxic | Toxic
17 | COc1ccccc1Sc1cc2c(c3nsnc13)C(=O)c1ccccc1C2=O | > 15 µM | 12.9 µM |  |  | 
18 | Cc1cccc(Sc2cc3c(c4nsnc24)C(=O)c2ccccc2C3=O)c1 | > 15 µM | > 15 µM |  |  | 
19 | CC(C)c1ccc(Sc2cc3c(c4nsnc24)C(=O)c2ccccc2C3=O)cc1 | > 15 µM | 13.8 µM |  |  | 
20 | O=C1c2ccccc2C(=O)c2c1cc(Sc1ccccc1Cl)c1nsnc21 | > 15 µM | > 15 µM |  |  | 
21 | O=C1c2ccccc2C(=O)c2c1cc(Sc1cccc(Br)c1)c1nsnc21 | 12.4 µM | 10.7 µM |  |  | 
22 | O=C1c2ccccc2C(=O)c2c1cc(Sc1cc(Cl)c(Cl)cc1Cl)c1nsnc21 | > 15 µM | > 15 µM |  |  | 
